In assay [1] the target is Lysosomal alpha-glucosidase (Homo sapiens) (UniProt P10253). Nature of the assay: Activation of alpha-glucosidase using 4-MU-alpha-glucose as substrate.
Assay [2] is described as follows: Activation of alpha-galactosidase using 4-MU-alpha-galactose as substrate.
Assay [3] concerns T1, Lysosomal acid glucosylceramidase (Homo sapiens), P04062 [N409S].
T1 sequence (whole entry): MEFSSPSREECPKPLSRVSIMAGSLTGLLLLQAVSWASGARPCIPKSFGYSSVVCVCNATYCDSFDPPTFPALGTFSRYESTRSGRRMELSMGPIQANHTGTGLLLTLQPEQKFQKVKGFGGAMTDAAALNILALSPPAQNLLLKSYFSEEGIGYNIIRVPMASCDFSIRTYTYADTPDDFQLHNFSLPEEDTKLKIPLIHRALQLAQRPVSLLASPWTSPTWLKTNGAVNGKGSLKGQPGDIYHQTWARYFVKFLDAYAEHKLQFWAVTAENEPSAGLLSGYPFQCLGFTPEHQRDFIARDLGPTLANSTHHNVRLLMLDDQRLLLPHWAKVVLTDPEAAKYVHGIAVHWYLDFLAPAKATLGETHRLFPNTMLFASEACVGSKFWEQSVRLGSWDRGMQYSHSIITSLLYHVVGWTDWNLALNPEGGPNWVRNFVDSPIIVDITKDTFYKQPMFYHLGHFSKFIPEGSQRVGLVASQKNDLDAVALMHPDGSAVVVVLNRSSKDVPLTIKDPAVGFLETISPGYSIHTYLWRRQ
In words: Activation of glucocerebrosidase N370S mutant in Gaucher patient spleen homogenates using 4-methylumbelliferone-Glc as substrate assessed as half-maximal activation concentration incubated for 5 mins prior to substrate addition measured after 30 to 45 mins by fluorimetric analysis. Type of assay: tissue-based. Put shortly: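 Spleen homogenate (27 μg final) in pH 5 citrate/phosphate buffer with KCl, NaCl, MgCl₂ and 0.01% Tween-20. Compound was titrated 0.5 nM to 58 μM and preincubated 5 min at room temperature. Reaction used 1 mM 4MU-Glc for 30−45 min at 37 °C and was stopped with NaOH/glycine pH 10. Read-out was fluorescence at Ex 365/Em 440 nm. AC₅₀ is the average of N = 2.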

For assay [4] the test system is unchanged. In words: Activation of glucocerebrosidase N370S mutant using resorufin beta-D-glucopyranoside as substrate incubated for 5 mins prior to substrate addition measured after 30 to 45 mins by fluorimetric analysis. The method, boiled down: (§1)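 Purified recombinant enzyme at 5 nM final: wt in citrate/KH₂PO₄ pH 5.9, N370S at pH 7, with 0.01% Tween-20. Compound was preincubated 5 min at room temperature. Resorufin β-D-glucopyranoside was 15 μM final for 30−45 min at 37 °C, stopped with Tris-HCl pH 8.0. Read-out was fluorescence at Ex 573/Em 610 nm.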

The species named for a further assay is Homo sapiens. In words: Ratio of half-maximal activation concentration for glucocerebrosidase N370S (unknwon origin) to half-maximal activation concentration for glucocerebrosidase N370S in Gaucher patient spleen homogenate. Type of assay: tissue-based.
The target of assay [5] is T2, Lysosomal acid glucosylceramidase (Homo sapiens) (UniProt P04062).
T2 sequence (whole entry): T1 sequence (whole entry) with S409N
In words: Activation of wild type glucocerebrosidase using resorufin beta-D-glucopyranoside as substrate incubated for 5 mins prior to substrate addition measured after 30 to 45 mins by fluorimetric analysis. The method, boiled down: as §1

Assay [6] concerns the target T2, Lysosomal acid glucosylceramidase (Homo sapiens). In words: Activation of wild type glucocerebrosidase in human spleen homogenate using resorufin beta-D-glucopyranoside as substrate incubated for 5 mins prior to substrate addition measured after 30 to 45 mins by fluorimetric analysis. Type of assay: tissue-based. The method, boiled down: (§2)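 Spleen homogenate (27 μg final) in pH 5 citrate/phosphate buffer with 0.01% Tween-20. Compound was titrated 0.5 nM to 58 μM and preincubated 5 min at room temperature. Resorufin β-D-glucopyranoside was 15 μM final, incubated 30−45 min at 37 °C and stopped with 1 M Tris-HCl pH 8.0. Read-out was fluorescence at Ex 573/Em 610 nm.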

Assay [7] relates to T1, Lysosomal acid glucosylceramidase (Homo sapiens), P04062 [N409S]. In words: Activation of glucocerebrosidase N370S mutant in Gaucher patient spleen homogenate using resorufin beta-D-glucopyranoside as substrate incubated for 5 mins prior to substrate addition measured after 30 to 45 mins by fluorimetric analysis. It is filed as tissue-based. The method, boiled down:
as §2

Assay [8] addresses T2, Lysosomal acid glucosylceramidase (Homo sapiens). In words: Ratio of half-maximal activation concentration for wild type glucocerebrosidase to half-maximal activation concentration for wild type glucocerebrosidase in human spleen homogenate. Type of assay: tissue-based.
Assay [9] deals with T1, Lysosomal acid glucosylceramidase (Homo sapiens), P04062 [N409S]. Nature of the assay: Activation of glucocerebrosidase N370S mutant using C12-BODIPY-GlcCer as substrate assessed as half-maximal activation concentration incubated for 5 mins prior to substrate addition measured after 30 to 45 mins by HPLC analysis. The method, boiled down:
(§3)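 N370S/N370S patient spleen homogenate at 140 μg/well. Compound was tested at 9 concentrations, 1:2 dilutions from 50 μM. Substrate was 2 mM 4MU-Glc or the C12-BODIPY substrate at 25 μM; other conditions as the plate assay. Stopped reactions were separated on C18 HPLC with fluorescence detection: 4MU at 365/440 nm, C12-BODIPY-Cer at 506/540 nm.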

Assay [10] shares this test system. In words: Activation of glucocerebrosidase N370S mutant using 4-methylumbelliferone-beta-Glc as substrate incubated for 5 mins prior to substrate addition measured after 30 to 45 mins by HPLC analysis. The method, boiled down: as §3

Data on 28 compounds can be found in ChEMBL document CHEMBL2169863, “Discovery, structure-activity relationship, and biological evaluation of noninhibitory small molecule chaperones of glucocerebrosidase” (J Med Chem, 2012).

Substitutions are numbered along the chain they refer to. Activity calls are given as the source filed them.

For `Cc1cc(C)n2ncc(C(=O)N[C@H]3CC[C@H](C(C)(C)C)CC3)c2n1`, the result in [1] and in assay [2] was inactive. For the same compound, the Activity in assay [3] came to 4.11 µM.

Regarding `Cc1cc(C)n2ncc(C(=O)NCc3ccccc3)c2n1`, the result in assay [1] and in assay [2] was inactive. The Activity in [3] turned out to be 51.7 µM.

In the case of `Cc1cc(C)n2ncc(C(=O)Nc3cccc(C#N)c3)c2n1`, the outcome in [1], in assay [2] and in assay [3] was inactive.

As to `Cc1cc(C)n2ncc(C(=O)Nc3ccc(S(C)(=O)=O)cc3)c2n1`, the outcome in assay [1], in [2] and in assay [3] was inactive.

Consider `Cc1cc(C)n2ncc(C(=O)Nc3cccc(C(F)(F)F)c3)c2n1`, for which the result in assay [1] and in assay [2] was inactive. In addition, the Activity in assay [3] came out at 41.1 µM.

With `COc1ccc(NC(=O)c2cnn3c(C)cc(C)nc23)cc1`, the outcome in assay [1] and in assay [2] was inactive. Moreover, the Activity in [3] stood at 8.19 µM.

On to `Cc1cc(C)n2ncc(C(=O)N[C@H]3CC[C@@H](C(C)(C)C)CC3)c2n1`, for which the outcome in assay [1] and in assay [2] was inactive. The Activity in assay [3] is 25.9 µM.

Consider `Cc1cc(C)n2ncc(C(=O)Nc3ccncc3)c2n1`, for which the result in assay [1], in [2] and in assay [3] was inactive.

`Cc1cc(-c2ccccc2)nc2c(C(=O)Nc3ccc4c(c3)CCC4)cnn12`: the result in assay [1] and in assay [2] was inactive. Also, the Activity in assay [3] amounted to 8.19 µM.

On to `Cc1cc(C)n2ncc(C(=O)Nc3ccccc3C)c2n1`, for which the result in assay [1] and in [2] was inactive. Besides, the Activity in assay [3] amounted to 16.3 µM.

Take `Cc1cccc(NC(=O)c2cnn3c(C)cc(C)nc23)c1`: the outcome in assay [1] and in assay [2] was inactive. In assay [3], the Activity came out at 6.51 µM.

As to `CCc1ccc(NC(=O)c2cnn3c(C(F)F)cc(C)nc23)cc1`, the outcome in [4], in assay [1], in [5], in [2], in assay [6] and in assay [7] was inactive. The Ratio (in the assay filed under Homo sapiens; in [8]) was 3 throughout. Moreover, in [3], the Activity amounted to 2.24 µM.

`Cc1cc(C)n2ncc(C(=O)Nc3ccccc3)c2n1`: the outcome in assay [1] and in [2] was inactive. The Activity in [3] worked out at 8.19 µM.

`O=C(Nc1ccccc1Sc1ccccc1)c1cnn2c(C(F)F)cc(C3CC3)nc12`: the outcome in assay [9], in assay [4], in assay [1], in [5], in assay [2] and in assay [6] was inactive. The outcome in [7] was inactive. The Ratio (in the assay filed under Homo sapiens; in [8]) was 3 in each case. For the same compound, the figures for the Activity in assay [3] and in assay [10] were 4.6 µM and “Dose-dependent effect”, respectively.

Consider `CCc1ccc(NC(=O)c2cnn3c(C)cc(C)nc23)cc1`, for which the result in assay [1] and in [2] was inactive. In addition, the Activity in assay [3] came out at 3.26 µM.

Take `Cc1cc(C)n2ncc(C(=O)Nc3cc(Cl)cc(Cl)c3)c2n1`: the outcome in assay [1] and in [2] was inactive. In assay [3], the Activity was 25.9 µM.

Turning to `CC(=O)Nc1ccc(NC(=O)c2cnn3c(C)cc(C)nc23)cc1`, the outcome in assay [1], in assay [2] and in assay [3] was inactive.

As to `Cc1cc(C)n2ncc(C(=O)Nc3ccc(C(C)(C)C)cc3)c2n1`, the result in [1] and in assay [2] was inactive. Moreover, the Activity in assay [3] amounted to 2.31 µM.

With `CCc1ccc(NC(=O)c2cnn3c(C)cc(-c4ccccc4)nc23)cc1`, the result in assay [1] and in assay [2] was inactive. Besides, in assay [3], the Activity came to 12.9 µM.

For the compound `CC(=O)c1ccc(NC(=O)c2cnn3c(C)cc(C)nc23)cc1`, the result in [1] and in [2] was inactive. Also, the Activity in assay [3] worked out at 163 µM.

For `COc1cc(NC(=O)c2cnn3c(C)cc(C)nc23)cc(OC)c1OC`, the outcome in assay [1], in assay [2] and in assay [3] was inactive.

Regarding `Cc1cc(C)n2ncc(C(=O)Nc3ccc4c(c3)OCCO4)c2n1`, the result in assay [1] and in [2] was inactive. Also, the Activity in assay [3] was 10.3 µM.

On to `Cc1cc(-c2ccccc2)n2ncc(C(=O)Nc3ccc(Cl)c(Cl)c3)c2n1`, for which the result in assay [1], in [2] and in assay [3] was inactive.

In the case of `Cc1cc(C)n2ncc(C(=O)Nc3ccc4c(c3)CCC4)c2n1`, the result in [1] and in [2] was inactive. Moreover, the Activity in [3] stood at 2.59 µM.

On to `CCC(C)c1ccc(NC(=O)c2cnn3c(C(F)F)cc(C)nc23)cc1` (stereo not drawn), for which the outcome in assay [4], in assay [1], in assay [5], in assay [2], in assay [6] and in assay [7] was inactive. The Ratio (in the assay listed under Homo sapiens; in assay [8]) was 3 throughout.

With `COc1ccc(NC(=O)c2cnn3c(-c4ccccc4)cc(C)nc23)cc1`, the outcome in assay [1], in [2] and in assay [3] was inactive.

As to `Cc1cc(C)n2ncc(C(=O)Nc3ccc(C)c(C)c3)c2n1`, the result in assay [1] and in [2] was inactive. Moreover, the Activity in [3] was found to be 1.46 µM.

For `Cc1ccc(NC(=O)c2cnn3c(C)cc(C)nc23)c(C)c1`, the result in assay [1] and in assay [2] was inactive. Besides, the Activity in [3] was determined as 13 µM.
